Source: ChEMBL document CHEMBL2029259, “Design, synthesis, and biological evaluation of novel conformationally constrained inhibitors targeting epidermal growth factor receptor threonine⁷⁹⁰ → methionine⁷⁹⁰ mutant” (J Med Chem, 2012)
Calls of active or inactive are those of the source. No cut-off for these calls is given here.

Tests used:
[1] = target: Mitogen-activated protein kinase kinase kinase 15 (Homo sapiens) (UniProt Q6ZN16); test: Binding affinity to MAP3K15
Summary of the method: (§1)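 Ambit KINOMEscan binding assay. Binding for 1 h at r.t. Unbound kinase captured on immobilized affinity ligand and quantified by qPCR.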

[2] = target: Tyrosine-protein kinase JAK3 (Homo sapiens) (UniProt P52333); test: Binding affinity to JAK3; summary of the method: as §1
NCI-H1975 [3] = test: Induction of Cell cycle arrest in human NCI-H1975 cells harboring EGFR L858R/T790M mutant assessed as G1 phase cells after 24 hrs by flow cytometry assay; format: functional, cell-based
Summary of the method: (§2)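 Cells in six-well plates serum-starved 24 h to synchronize in G0−G1, then treated at indicated concentrations for 24 h. Lightly trypsinized and cell-cycle distribution analysed by flow cytometry.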

[4] = target: Cytoplasmic tyrosine-protein kinase BMX (Homo sapiens) (UniProt P51813); test: Binding affinity to BMX; summary of the method: as §1
[5] = target: Tyrosine-protein kinase Tec (Homo sapiens) (UniProt P42680); test: Binding affinity to TEC; summary of the method: as §1
[6] = target: T1, Epidermal growth factor receptor (Homo sapiens, UniProt P00533, L858R/T790M); test: Inhibition of EGFR L858R/T790M mutant after 1.5 hr by FRET assay; format: protein assay
[7] = Cytotoxicity against human HLF1 cells after 72 hrs by MTS assay; format: cell-based; conditions: hlf1, 72 h
Summary of the method: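 MTS proliferation read-out at 490 nm after 72 h exposure, cell number set to give absorbance 1.3−2.2. Six concentrations, 0.1 nM to 10 μM, at least six parallels each, repeated at least four times. IC50 from nonlinear sigmoidal dose−response fit.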

[8] = target: Platelet-derived growth factor receptor beta (Homo sapiens) (UniProt P09619); test: Binding affinity to PDGFRbeta; summary of the method: as §1
[9] = target: T2, Epidermal growth factor receptor (Homo sapiens, UniProt P00533, L861Q); test: Inhibition of EGFR L861Q mutant after 1.5 hr by FRET assay; format: protein assay
A549 = test: Antiproliferative activity against human A549 cells expressing wild type EGFR coexpressing k-Ras mutant after 72 hrs by MTS assay; conditions: A549, 72 h
[10] = target: T3, Epidermal growth factor receptor (Homo sapiens, UniProt P00533, T790M); test: Inhibition of EGFR T790M mutant after 1.5 hr by FRET assay; format: protein assay
[11] = Antiproliferative activity against human HL7702 cells expressing wilt type EGFR after 72 hrs by MTS assay; conditions: L02, 72 h
NCI-H1975 [12] = test: Induction of apoptosis in human NCI-H1975 cells harboring EGFR L858R/T790M mutant after 48 hrs by flow cytometry assay
[13] = target: Activated CDC42 kinase 1 (Homo sapiens) (UniProt Q07912); test: Binding affinity to TNK2; summary of the method: as §1
[14] = target: T4, Epidermal growth factor receptor (Homo sapiens, UniProt P00533, L858R); test: Inhibition of EGFR L858R mutant after 1.5 hr by FRET assay; format: protein assay
[15] = target: Tyrosine-protein kinase Lck (Homo sapiens) (UniProt P06239); test: Binding affinity to LCK; summary of the method: as §1
[16] = target: T5, Epidermal growth factor receptor (Homo sapiens, UniProt P00533); test: Inhibition of EGFR after 1.5 hr by FRET assay
NCI-H1975 [17] = test: Antiproliferative activity against human NCI-H1975 cells harboring EGFR L858R/T790M mutant assessed as inhibition of colony formation after 9 days by crystal violet staining; format: functional, cell-based
Summary of the method: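 H1975 cells seeded at 500 cells per 6-cm dish and grown 24 h, then treated at 0.1 to 10 nM. Medium with compound replaced every 3 days. After 9 days, fixed with 4% formaldehyde and stained with 0.2% crystal violet.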

HCC827 [18] = test: Induction of Cell cycle arrest in human HCC827 cells harboring EGFR del E746-A750 mutant assessed as G1 phase cells after 24 hrs by flow cytometry assay; format: functional, cell-based; summary of the method: as §2
HCC827 [19] = test: Induction of apoptosis in human HCC827 cells harboring EGFR del E746-A750 mutant after 48 hrs by flow cytometry assay
[20] = test system: Mast/stem cell growth factor receptor Kit (Homo sapiens), P10721 [V559D]; test: Binding affinity to KIT V559D mutant; summary of the method: as §1
NCI-H1975 [21] = test: cells; conditions: Homo sapiens, NCI-H1975, 72 h
A-431 = test: Antiproliferative activity against human A431 cells overexpressing EGFR after 72 hrs by MTS assay; conditions: A-431, 72 h
cells = conditions: Homo sapiens, HCC827, 72 h
[22] = target: T5, Epidermal growth factor receptor; test: Binding affinity to EGFR
[23] = target: T3, Epidermal growth factor receptor; test: Binding affinity to EGFR T790M mutant
[24] = target: T1, Epidermal growth factor receptor; test: Binding affinity to EGFR L858R/T790M mutant
[25] = target: T2, Epidermal growth factor receptor; test: Binding affinity to EGFR L861Q mutant
[26] = target: T4, Epidermal growth factor receptor; test: Binding affinity to EGFR L858R mutant

T2 sequence (P00533 25-1210 L861Q limits assumed): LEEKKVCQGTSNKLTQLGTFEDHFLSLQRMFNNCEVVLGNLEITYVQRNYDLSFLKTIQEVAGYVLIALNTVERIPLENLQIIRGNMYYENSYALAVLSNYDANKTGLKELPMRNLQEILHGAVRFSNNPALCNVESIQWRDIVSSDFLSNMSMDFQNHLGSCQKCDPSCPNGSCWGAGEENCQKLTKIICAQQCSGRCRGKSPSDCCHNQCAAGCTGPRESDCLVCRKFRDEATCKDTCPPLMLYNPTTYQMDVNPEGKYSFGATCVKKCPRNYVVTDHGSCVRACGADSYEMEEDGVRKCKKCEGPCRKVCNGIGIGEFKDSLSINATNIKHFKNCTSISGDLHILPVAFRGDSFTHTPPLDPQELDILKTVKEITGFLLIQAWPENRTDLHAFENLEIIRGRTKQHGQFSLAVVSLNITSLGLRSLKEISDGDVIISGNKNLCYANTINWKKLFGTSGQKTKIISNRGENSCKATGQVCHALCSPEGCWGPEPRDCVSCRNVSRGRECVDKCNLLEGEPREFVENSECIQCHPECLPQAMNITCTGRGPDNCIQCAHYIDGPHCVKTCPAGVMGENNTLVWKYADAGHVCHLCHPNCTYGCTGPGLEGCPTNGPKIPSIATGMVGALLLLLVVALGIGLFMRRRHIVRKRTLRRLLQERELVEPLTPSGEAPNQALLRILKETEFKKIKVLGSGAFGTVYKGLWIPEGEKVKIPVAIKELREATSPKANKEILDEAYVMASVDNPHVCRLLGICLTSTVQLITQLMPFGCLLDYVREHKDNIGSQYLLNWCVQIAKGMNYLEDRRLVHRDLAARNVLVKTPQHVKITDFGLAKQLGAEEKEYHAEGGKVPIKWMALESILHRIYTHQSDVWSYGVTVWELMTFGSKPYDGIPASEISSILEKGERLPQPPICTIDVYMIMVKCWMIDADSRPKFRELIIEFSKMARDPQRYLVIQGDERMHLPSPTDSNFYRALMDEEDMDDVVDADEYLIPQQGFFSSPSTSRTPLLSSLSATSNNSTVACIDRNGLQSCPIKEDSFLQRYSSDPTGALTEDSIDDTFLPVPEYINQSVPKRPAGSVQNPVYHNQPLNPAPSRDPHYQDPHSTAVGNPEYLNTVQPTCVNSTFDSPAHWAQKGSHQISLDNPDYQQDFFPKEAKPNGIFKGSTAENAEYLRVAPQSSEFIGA
T4 sequence (P00533 25-1210 L858R limits assumed): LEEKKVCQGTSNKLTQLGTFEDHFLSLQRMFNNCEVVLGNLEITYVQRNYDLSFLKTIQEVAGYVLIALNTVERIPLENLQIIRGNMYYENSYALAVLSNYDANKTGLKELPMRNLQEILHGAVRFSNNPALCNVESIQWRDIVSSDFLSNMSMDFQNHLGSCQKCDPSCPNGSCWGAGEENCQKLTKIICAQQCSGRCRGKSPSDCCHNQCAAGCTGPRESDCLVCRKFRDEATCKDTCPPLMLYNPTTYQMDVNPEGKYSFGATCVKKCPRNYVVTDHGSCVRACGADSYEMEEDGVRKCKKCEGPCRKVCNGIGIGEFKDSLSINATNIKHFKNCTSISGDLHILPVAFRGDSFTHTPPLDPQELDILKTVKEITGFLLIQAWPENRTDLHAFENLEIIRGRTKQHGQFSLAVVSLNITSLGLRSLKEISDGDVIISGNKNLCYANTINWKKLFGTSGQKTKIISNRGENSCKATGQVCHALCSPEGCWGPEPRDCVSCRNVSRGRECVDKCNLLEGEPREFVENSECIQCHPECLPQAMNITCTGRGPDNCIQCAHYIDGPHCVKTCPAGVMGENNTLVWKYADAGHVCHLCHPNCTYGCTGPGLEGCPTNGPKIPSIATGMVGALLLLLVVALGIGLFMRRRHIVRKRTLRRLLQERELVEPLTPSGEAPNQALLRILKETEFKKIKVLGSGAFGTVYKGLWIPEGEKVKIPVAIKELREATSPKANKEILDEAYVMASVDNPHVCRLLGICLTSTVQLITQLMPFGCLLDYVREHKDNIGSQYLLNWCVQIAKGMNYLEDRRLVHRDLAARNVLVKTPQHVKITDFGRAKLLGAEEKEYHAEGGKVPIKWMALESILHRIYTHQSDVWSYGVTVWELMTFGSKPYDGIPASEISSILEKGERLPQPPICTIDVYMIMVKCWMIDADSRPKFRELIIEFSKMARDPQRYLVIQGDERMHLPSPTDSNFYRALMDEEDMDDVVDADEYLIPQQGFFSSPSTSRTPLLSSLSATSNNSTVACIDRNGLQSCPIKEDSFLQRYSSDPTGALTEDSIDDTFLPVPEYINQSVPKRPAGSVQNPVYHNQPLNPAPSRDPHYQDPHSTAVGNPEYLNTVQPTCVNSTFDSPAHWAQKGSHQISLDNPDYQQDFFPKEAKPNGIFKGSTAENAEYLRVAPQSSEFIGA
T3 sequence (P00533 25-1210 T790M limits assumed): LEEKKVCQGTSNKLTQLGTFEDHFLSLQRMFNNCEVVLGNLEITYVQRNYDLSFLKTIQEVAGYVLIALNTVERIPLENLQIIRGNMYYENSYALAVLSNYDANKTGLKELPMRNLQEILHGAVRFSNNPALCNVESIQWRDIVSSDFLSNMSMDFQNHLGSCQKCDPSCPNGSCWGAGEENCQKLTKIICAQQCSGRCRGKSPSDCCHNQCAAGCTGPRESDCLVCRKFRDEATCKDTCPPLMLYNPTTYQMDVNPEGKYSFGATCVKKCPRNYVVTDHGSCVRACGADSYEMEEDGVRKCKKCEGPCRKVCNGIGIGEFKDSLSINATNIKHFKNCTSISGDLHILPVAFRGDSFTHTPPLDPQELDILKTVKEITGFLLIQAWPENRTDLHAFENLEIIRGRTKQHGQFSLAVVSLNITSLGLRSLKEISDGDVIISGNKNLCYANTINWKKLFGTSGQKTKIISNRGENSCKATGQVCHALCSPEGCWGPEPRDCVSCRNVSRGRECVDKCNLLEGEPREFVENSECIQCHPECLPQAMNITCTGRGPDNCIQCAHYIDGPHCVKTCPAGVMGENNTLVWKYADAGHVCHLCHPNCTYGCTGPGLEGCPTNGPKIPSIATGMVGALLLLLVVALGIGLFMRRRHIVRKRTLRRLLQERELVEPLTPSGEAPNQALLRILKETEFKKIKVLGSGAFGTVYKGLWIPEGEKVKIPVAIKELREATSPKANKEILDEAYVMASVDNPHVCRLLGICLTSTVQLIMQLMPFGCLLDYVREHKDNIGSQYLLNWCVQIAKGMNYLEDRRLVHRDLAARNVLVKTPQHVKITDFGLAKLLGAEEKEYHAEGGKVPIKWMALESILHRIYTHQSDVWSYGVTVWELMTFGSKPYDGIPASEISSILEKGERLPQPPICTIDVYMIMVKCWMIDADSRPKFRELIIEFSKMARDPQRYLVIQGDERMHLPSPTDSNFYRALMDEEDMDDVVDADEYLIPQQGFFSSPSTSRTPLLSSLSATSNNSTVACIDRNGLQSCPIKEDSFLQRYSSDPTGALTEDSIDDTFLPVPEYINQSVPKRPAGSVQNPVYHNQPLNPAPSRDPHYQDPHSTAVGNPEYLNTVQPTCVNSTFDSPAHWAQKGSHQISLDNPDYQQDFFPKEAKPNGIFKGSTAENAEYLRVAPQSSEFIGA
T5 sequence (P00533 whole entry): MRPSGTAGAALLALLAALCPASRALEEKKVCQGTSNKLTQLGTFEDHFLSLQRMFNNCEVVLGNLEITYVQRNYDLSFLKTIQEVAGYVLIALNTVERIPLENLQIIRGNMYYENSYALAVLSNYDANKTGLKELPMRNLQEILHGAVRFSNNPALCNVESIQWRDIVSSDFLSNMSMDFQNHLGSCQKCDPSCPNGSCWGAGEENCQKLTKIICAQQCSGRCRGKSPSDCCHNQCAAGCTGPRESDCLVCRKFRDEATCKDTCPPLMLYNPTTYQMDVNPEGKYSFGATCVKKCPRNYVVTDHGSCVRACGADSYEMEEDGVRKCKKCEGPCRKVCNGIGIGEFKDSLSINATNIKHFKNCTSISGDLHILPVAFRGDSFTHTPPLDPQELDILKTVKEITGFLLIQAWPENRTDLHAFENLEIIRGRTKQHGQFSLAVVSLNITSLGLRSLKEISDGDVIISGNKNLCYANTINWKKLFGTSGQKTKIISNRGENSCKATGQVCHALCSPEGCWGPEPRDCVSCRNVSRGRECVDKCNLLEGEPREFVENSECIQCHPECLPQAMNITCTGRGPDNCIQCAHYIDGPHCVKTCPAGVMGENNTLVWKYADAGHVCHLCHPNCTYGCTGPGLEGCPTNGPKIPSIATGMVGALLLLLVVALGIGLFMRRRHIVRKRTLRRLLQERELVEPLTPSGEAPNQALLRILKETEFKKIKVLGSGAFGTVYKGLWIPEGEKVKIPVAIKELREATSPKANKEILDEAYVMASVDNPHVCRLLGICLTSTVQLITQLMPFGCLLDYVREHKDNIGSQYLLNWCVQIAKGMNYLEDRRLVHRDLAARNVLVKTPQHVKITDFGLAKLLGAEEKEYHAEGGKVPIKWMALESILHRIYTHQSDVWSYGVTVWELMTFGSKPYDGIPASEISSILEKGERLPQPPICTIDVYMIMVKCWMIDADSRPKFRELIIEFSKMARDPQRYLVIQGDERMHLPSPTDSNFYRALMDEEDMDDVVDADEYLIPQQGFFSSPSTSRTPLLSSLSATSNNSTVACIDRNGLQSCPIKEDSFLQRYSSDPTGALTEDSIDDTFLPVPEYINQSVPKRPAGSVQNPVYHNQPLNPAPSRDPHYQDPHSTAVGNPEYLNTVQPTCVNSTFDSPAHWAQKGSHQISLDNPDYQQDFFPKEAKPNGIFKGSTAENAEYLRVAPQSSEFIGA

Row | SMILES | IC50 [6] [nM] | IC50 [9] [nM] | IC50 (A549) [nM] | IC50 [10] [nM] | IC50 [14] [nM] | IC50 [16] [nM] | IC50 (NCI-H1975 [21]) [nM] | IC50 (A-431) [nM] | IC50 (cells) [nM] | IC50 [11] [nM] | also measured
1 | C=CC(=O)Nc1cccc(N2C(=O)N(C)Cc3cnc(Nc4ccc(N5CCC(N(C)C)CC5)cc4OC)nc32)c1 | 5.2 | 2.83 | 14500 | 9.52 | 2.41 | 3.52 | 530 | 1390 | 150 | > 10000 | 
2 | C=CC(=O)Nc1cccc(N2C(=O)N(C)Cc3cnc(NC)nc32)c1 | > 1000 | 837 | > 20000 | > 1000 | > 1000 | 929 | 20100 | > 10000 | 6920 | > 10000 | 
3 | CCC(=O)Nc1cccc(N2C(=O)N(C)Cc3cnc(Nc4ccc(N5CCN(C)CC5)cc4OC)nc32)c1 | > 1000 | > 1000 | > 30000 | > 1000 | > 1000 | > 1000 | > 20000 | > 10000 |  | > 10000 | Kd [22]: 1400 nM; Kd [23]: 560 nM; Kd [24]: 850 nM; Kd [25]: 1100 nM; Kd [26]: 1600 nM
4 | C=CC(=O)Nc1cccc(N2C(=O)N(C)Cc3cnc(Nc4ccc(N(C)C)cc4OC)nc32)c1 | 11.5 | 6.22 | > 20000 | 24.9 | 4.95 | 4.99 | 540 | 5620 | 740 | > 10000 | 
5 | C=CC(=O)Nc1cccc(N2C(=O)N(C)Cc3cnc(Nc4ccccc4)nc32)c1 | 28.3 | 12.1 | 18000 | 45.7 | 10.9 | 6.95 | 170 | 6900 | 44 | > 10000 | 
6 | C=CC(=O)Nc1cccc(N2C(=O)N(C)Cc3cnc(Nc4ccc(N5CCN(C)CC5)cc4OC)nc32)c1 | 3.14 | 1.21 | 15900 | 6.56 | 1.08 | 1.16 | 47 | 750 | 18 | > 10000 | 
7 | C=CC(=O)Nc1cc2c(Nc3ccc(F)c(Cl)c3)ncnc2cc1OCCCN1CCOCC1 [CANERTINIB] |  |  |  |  |  |  |  |  | 1 |  | 
8 | C=CC(=O)Nc1cccc(N2C(=O)N(C)Cc3cnc(Nc4ccc(N5CCCN(C)CC5)cc4OC)nc32)c1 | 5.17 | 2.75 | > 20000 | 11 | 2.11 | 1.47 | 720 | 2150 | 73 | > 10000 | 
9 | C=CC(=O)Nc1cccc(N2C(=O)N(C)Cc3cnc(Nc4ccc(N5CCCCC5)cc4OC)nc32)c1 | 36.4 | 15.4 | 12000 | 95.7 | 10.4 | 29.5 | 610 | 5060 | 170 | > 10000 | 

Further compounds by falling IC50 (A549), results first:

Row | IC50 [6] [nM] | IC50 [9] [nM] | IC50 (A549) [nM] | IC50 [10] [nM] | IC50 [14] [nM] | IC50 [16] [nM] | IC50 (NCI-H1975 [21]) [nM] | IC50 (A-431) [nM] | IC50 (cells) [nM] | SMILES | IC50 [11] [nM] | also measured
10 | 4.18 | 1.31 | 11900 | 9.37 | 1.21 | 1.95 | 200 | 990 | 31 | C=CC(=O)Nc1cccc(N2C(=O)N(C)Cc3cnc(Nc4ccc(N5CCN(C)CC5)cc4C)nc32)c1 | > 10000 | 
11 | 36.3 | 13.5 | 11700 | 39.9 | 13.7 | 8.81 | 230 | 2110 | 27 | C=CC(=O)Nc1cccc(N2C(=O)N(C)Cc3cnc(Nc4ccc(N5CCN(C)CC5)cc4OC(C)C)nc32)c1 | > 10000 | 
12 | 1.19 | 0.56 | 11400 | 1.66 | 0.53 | 0.43 | 45 | 550 | 14 | C=CC(=O)Nc1cccc(N2C(=O)N(C)Cc3cnc(Nc4ccc(N5CCN(C)CC5)cc4)nc32)c1 | 7560 | 
13 | > 1000 | > 1000 | 11200 | > 1000 | > 1000 | > 1000 | > 20000 | > 10000 | 4890 | COc1cc(N2CCN(C)CC2)ccc1Nc1ncc2c(n1)N(c1cccc(N)c1)C(=O)N(C)C2 | > 10000 | 
14 | > 1000 | > 1000 | 11100 | > 1000 | > 1000 | > 1000 | 8460 | > 10000 | 5010 | C=CC(=O)Nc1cccc(N2C(=O)N(C)Cc3cnc(Nc4ccc(N5CCN(C)CC5)cc4F)nc32)c1 | 7180 | 
15 | 28.9 | 12.7 | 10500 | 60.3 | 10.3 | 16.4 | 150 | > 10000 | 130 | C=CC(=O)Nc1cccc(N2C(=O)N(C)Cc3cnc(Nc4ccc(N5CCOCC5)cc4OC)nc32)c1 | > 10000 | 
16 | 7.1 | 3.02 | 10400 | 12.7 | 2.68 | 4.41 | 103 | 1080 | 14 | C=CC(=O)Nc1cccc(N2C(=O)N(C)Cc3cnc(Nc4ccc(N5CCN(C)CC5)cc4OCC)nc32)c1 | > 10000 | 
17 | 4.42 | 0.46 | 8420 |  | 0.45 | 0.38 | 58 | 820 | 4 | C=CC(=O)Nc1cccc(N2C(=O)N(C(C)C)Cc3cnc(Nc4ccc(N5CCN(C)CC5)cc4OC)nc32)c1 | > 10000 | 
18 |  |  | 5310 |  |  |  | 48 | 1390 | 7 | C=CC(=O)Nc1cccc(Oc2nc(Nc3ccc(N4CCN(C)CC4)cc3OC)ncc2Cl)c1 | 2730 | 
19 | 0.98 | 0.93 | 2800 | 0.51 | 0.46 | 0.3 |  |  |  | C=CC(=O)Nc1cccc(N2C(=O)N(c3ccccc3)Cc3cnc(Nc4ccc(N5CCN(C)CC5)cc4OC)nc32)c1 | 4020 | Activity [1]: Active; Activity [2]: Active; Activity (NCI-H1975 [3]): Active; Activity [4]: Active; Activity [5]: Active; Activity [7]: Non-toxic; Activity [8]: Active; Activity (NCI-H1975 [12]): Active; Activity [13]: Active; Activity [15]: Active; inhibition (NCI-H1975 [17]): Dose-dependent effect; Activity (HCC827 [18]): Active; Activity (HCC827 [19]): Active; Activity [20]: Active
20 | 6.31 | 2.56 | 2470 | 2.43 | 2.42 | 1.67 |  |  |  | C=CC(=O)Nc1cccc(N2C(=O)N(c3ccc(OCc4ccccc4)cc3)Cc3cnc(Nc4ccc(N5CCN(C)CC5)cc4OC)nc32)c1 | 2790 | 
21 | 4.64 | 3.43 | 2270 | 5.24 | 1.67 | 1.41 |  |  |  | C=CC(=O)Nc1cccc(N2C(=O)N(c3ccc(-c4ccccc4)cc3)Cc3cnc(Nc4ccc(N5CCN(C)CC5)cc4OC)nc32)c1 | 3690 | 
22 | 3.57 | 2.31 | 1770 | 2.03 | 1.66 | 1.52 |  |  |  | C=CC(=O)Nc1cccc(N2C(=O)N(c3ccc(Oc4ccccc4)cc3)Cc3cnc(Nc4ccc(N5CCN(C)CC5)cc4OC)nc32)c1 | > 10000 | 
